Reference: ChEMBL document CHEMBL4190216, “Asymmetric 1,5-diarylpenta-1,4-dien-3-ones: Antiproliferative activity in prostate epithelial cell models and pharmacokinetic studies” (Eur J Med Chem, 2017)

Tests used:
[1] = Drug metabolism in human liver microsomes assessed as (1E,4E)-1-(1-sec-butyl-4-hydroxy-1H-imidazol-2-yl)-5-(2-methyl-4-(trifluoromethyl)thiazol-5-yl)penta-1,4-dien-3-one formation at 10 mM after 60 mins by UHPLC analysis; assay type: ADME, microsome
Method in brief: (§1)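 Pooled human liver microsomes in potassium phosphate buffer (pH 7.4) with NADPH solutions A and B were preincubated for 5 min at 37 °C. Compound was then added from a 10 mM stock (3 μL into 300 μL total) and incubated 60 min at 37 °C. Reactions were quenched with an equal volume of methanol and centrifuged (10,000 × g, 4 min, 4 °C). Supernatant went to UHPLC–high-resolution MS for metabolite identification.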

PC-3 [2] = experiment: Cell cycle arrest in human PC3 cells assessed as accumulation at G0/G1 phase at 5 uM after 24 hrs by propidium iodide staining-based flow cytometric method (reference value: 59 to 62%); assay type: functional
[3] = Tmax in Sprague-Dawley rat at 10 mg/kg administered via oral gavage by HPLC-MS/MS analysis; assay type: ADME, organism-based; details: in vivo
[4] = Drug metabolism in human liver microsomes assessed as (1Z,4E)-5-(1-sec-butyl-1H-imidazol-2-yl)-1-hydroxy-1-(2-methyl-4-(trifluoromethyl)thiazol-5-yl)penta-1,4-dien-3-one formation at 10 mM after 60 mins by UHPLC analysis; assay type: ADME, microsome; method in brief: as §1
PC-3 [5] = experiment: Induction of apoptosis in human PC3 cells assessed as late apoptotic/necrotic cells at 5 uM after 16 hrs by F2N12S/CYTOX AADvanced double staining-based flow cytometric method (reference value: 3%); assay type: functional
PWR-1E [6] = experiment: Potency index, ratio of curcumin IC50 to test compound IC50 for human PWR-1E cells expressing androgen receptor and PSA; assay type: functional
Rattus norvegicus = experiment: Acute toxicity in Sprague-Dawley rat at 10 mg/kg administered via oral gavage; assay type: organism-based; details: in vivo
Method in brief: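 Male Sprague-Dawley rats (250–300 g, n = 4) each received a single 10 mg/kg oral gavage dose. The vehicle was 5% DMSO, 40% polyethylene glycol 400 and 55% saline. Blood was drawn from the lateral tail vein at 1, 3, 6 and 24 h for plasma drug levels. Toxicity was scored as observed deaths after dosing.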

PC-3 [7] = experiment: Induction of apoptosis in human PC3 cells assessed as viable cells at 30 uM after 16 hrs by F2N12S/CYTOX AADvanced double staining-based flow cytometric method (reference value: 95%); assay type: functional; details: PC-3, 16 h, read-out: Activity
PC-3 [8] = experiment: Induction of apoptosis in human PC3 cells assessed as viable cells at 40 uM after 16 hrs by F2N12S/CYTOX AADvanced double staining-based flow cytometric method (reference value: 95%); assay type: functional; details: PC-3, 16 h, read-out: Activity
PC-3 [9] = experiment: Induction of apoptosis in human PC3 cells assessed as early apoptotic cells at 15 uM after 16 hrs by F2N12S/CYTOX AADvanced double staining-based flow cytometric method (reference value: 2%); assay type: functional
[10] = Plasma concentration in Sprague-Dawley rat at 10 mg/kg administered via oral gavage measured at 1 hr by HPLC-MS/MS analysis; assay type: ADME, organism-based
VCaP = experiment: Antiproliferative activity against human VCaP cells expressing androgen receptor splice variants assessed as decrease in cell viability after 5 days by trypan blue exclusion assay; assay type: functional, cell-based; details: 120 h
PC-3 [11] = experiment: Induction of apoptosis in human PC3 cells assessed as early apoptotic cells at 30 uM after 16 hrs by F2N12S/CYTOX AADvanced double staining-based flow cytometric method (reference value: 2%); assay type: functional
PC-3 [12] = experiment: Induction of apoptosis in human PC3 cells assessed as early apoptotic cells at 20 uM after 16 hrs by F2N12S/CYTOX AADvanced double staining-based flow cytometric method (reference value: 2%); assay type: functional
PC-3 [13] = experiment: Induction of apoptosis in human PC3 cells assessed as late apoptotic/necrotic cells at 30 uM after 16 hrs by F2N12S/CYTOX AADvanced double staining-based flow cytometric method (reference value: 3%); assay type: functional
[14] = Plasma concentration in Sprague-Dawley rat at 10 mg/kg administered via oral gavage measured at 6 hrs by HPLC-MS/MS analysis; assay type: ADME, organism-based
PC-3 [15] = experiment: Induction of apoptosis in human PC3 cells assessed as viable cells at 15 uM after 16 hrs by F2N12S/CYTOX AADvanced double staining-based flow cytometric method (reference value: 95%); assay type: functional; details: PC-3, 16 h, read-out: Activity
PC-3 [16] = experiment: Induction of apoptosis in human PC3 cells assessed as late apoptotic/necrotic cells at 40 uM after 16 hrs by F2N12S/CYTOX AADvanced double staining-based flow cytometric method (reference value: 3%); assay type: functional
PC-3 [17] = experiment: Potency index, ratio of curcumin IC50 to test compound IC50 for human PC3 cells; assay type: functional
PWR-1E [18] = experiment: Antiproliferative activity against human PWR-1E cells expressing androgen receptor and PSA assessed as decrease in cell viability after 3 days by WST assay; assay type: functional, cell-based; details: 72 h
Method in brief: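 Non-malignant prostate epithelial PWR-1E (adenovirus 12/SV40-immortalized) was seeded at 5,000 per well. Cells were exposed for 3 days at 37 °C in a CO2 incubator to at least five concentrations, with DMSO as vehicle control. WST-1 reagent was then added for 3 h at 37 °C and absorbance read at 430 nm. IC50 came from linear inhibition, as the mean of triplicate determinations.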

LNCaP [19] = experiment: Potency index, ratio of curcumin IC50 to test compound IC50 for human LNCAP cells; assay type: functional
PC-3 [20] = experiment: Induction of apoptosis in human PC3 cells assessed as early apoptotic cells at 10 uM after 16 hrs by F2N12S/CYTOX AADvanced double staining-based flow cytometric method (reference value: 2%); assay type: functional
PC-3 [21] = experiment: Induction of apoptosis in human PC3 cells assessed as late apoptotic/necrotic cells at 10 uM after 16 hrs by F2N12S/CYTOX AADvanced double staining-based flow cytometric method (reference value: 3%); assay type: functional
[22] = Plasma concentration in Sprague-Dawley rat at 10 mg/kg administered via oral gavage measured after 1 day by HPLC-MS/MS analysis; assay type: ADME, organism-based
PC-3 [23] = experiment: Cell cycle arrest in human PC3 cells assessed as accumulation at G0/G1 phase at 5 uM after 16 hrs by propidium iodide staining-based flow cytometric method (reference value: 51 to 52%); assay type: functional
LNCaP [24] = experiment: Antiproliferative activity against human LNCAP cells assessed as decrease in cell viability after 3 days by WST assay; assay type: functional, cell-based; details: 72 h
Method in brief: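 Cells were seeded at 3,200 per well. PC-3 and LNCaP were grown in RPMI-1640 and DU-145 in EMEM, each with 10% FBS and 1% penicillin/streptomycin, at 37 °C and 5% CO2. Cells were exposed for 3 days to at least five concentrations, with DMSO as vehicle control. WST-1 reagent was then added for 3 h at 37 °C and absorbance read at 430 nm. IC50 came from linear inhibition, averaged over triplicates.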

PC-3 [25] = experiment: Induction of apoptosis in human PC3 cells assessed as viable cells at 20 uM after 16 hrs by F2N12S/CYTOX AADvanced double staining-based flow cytometric method (reference value: 95%); assay type: functional; details: PC-3, 16 h, read-out: Activity
[26] = Cmax in Sprague-Dawley rat at 10 mg/kg administered via oral gavage by HPLC-MS/MS analysis; assay type: ADME, organism-based; set-up: dose 10 mg/kg, route oral; details: in vivo
[27] = Drug metabolism in human liver microsomes assessed as (1Z,4E)-1-(1-sec-butyl-1H-imidazol-2-yl)-1-hydroxy-5-(2-methyl-4-(trifluoromethyl)thiazol-5-yl)penta-1,4-dien-3-one formation at 10 mM after 60 mins by UHPLC analysis; assay type: ADME, microsome; method in brief: as §1

Structure (SMILES): CCC(C)n1ccnc1/C=C/C(=O)/C=C/c1sc(C)nc1C(F)(F)F (centres undefined)
- Drug metabolism [1]: Metabolite_Detected
- Activity (PC-3 [2]): 66%
- Tmax [3]: 6 h
- Drug metabolism [4]: Metabolite_Detected
- Activity (PC-3 [5]): 39%
- Ratio IC50 (PWR-1E [6]): 81
- Activity (Rattus norvegicus): Non-Toxic
- viability at 30 µM (PC-3 [7]): 34%
- viability at 40 µM (PC-3 [8]): 22%
- Activity (PC-3 [9]): 13%
- concentration at 1 h [10]: 361 ng/mL
- IC50 (VCaP): 350 nM
- Activity (PC-3 [11]): 20%
- Activity (PC-3 [12]): 26%
- Activity (PC-3 [13]): 46%
- concentration at 6 h [14]: 1940 ng/mL
- viability at 15 µM (PC-3 [15]): 54%
- Activity (PC-3 [16]): 53%
- Ratio IC50 (PC-3 [17]): 110
- IC50 (PWR-1E [18]): 110 nM
- Ratio IC50 (LNCaP [19]): 62
- Activity (PC-3 [20]): 14%
- Activity (PC-3 [21]): 37%
- concentration at 24 h [22]: 230 ng/mL
- Activity (PC-3 [23]): 68%
- IC50 (LNCaP [24]): 220 nM
- viability at 20 µM (PC-3 [25]): 51%
- Cmax [26]: 5.27 µM
- Drug metabolism [27]: Metabolite_Detected
